Assay results as given in ChEMBL document CHEMBL1255381, “Golgicide A reveals essential roles for GBF1 in Golgi assembly and function” (Nat Chem Biol, 2009).
The source made the active and inactive calls. The rule behind the calls is not given here.

Assays:
Assay type in all cases: cell-based
Details in all cases: Chlorocebus sabaeus
Vero [1] = assay: Inhibition of Arf1 in african green monkey Vero cells assessed as tubule formation from trans golgi network and endosomes before its dispersal at 10 ug/ml after 1 hr by immunofluorescence method
Vero [2] = assay: Induction of GBF1 in african green monkey Vero cells assessed as punctate and diffuse distribution of cis-Golgi marker GM130 from TGN at 10 uM after 1 hr by immunofluorescence method
Vero [3] = assay: Inhibition of Arf1 in african green monkey Vero cells assessed as decrease in Arf1-GTP levels at 10 ug/ml after 1 hr
Outline: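 Vero cells transduced with adenoviral Arf1-V5, alone or with GBF1-ML-HA; next day reseeded, then 45 min at 37°C with medium, BFA 10 µg/ml or compound 10 μM. Lysates pulled down with GGA3 VHS-GAT-GST on glutathione agarose, 30 min 4°C; Arf1-GTP by anti-V5 Western, band densitometry, duplicate experiments averaged.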

Vero [4] = assay: Inhibition of Arf1 in african green monkey Vero cells assessed as giantin positive punctate structures in contact with Sec31-positive ER exit site at 10 ug/ml after 1 hr by immunofluorescence method
Outline: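 Vero cells given BFA 10 μg/ml or compound 10 μM for 60 min, fixed, co-stained for giantin and ER exit site marker Sec31; giantin puncta relative to ERES scored by immunofluorescence.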

Vero [5] = assay: Inhibition of Arf1 in african green monkey Vero cells overexpressing BIG1 assessed as punctate and diffuse distribution of medial-Golgi marker giantin from golgi at 10 ug/ml after 1 hr by immunofluorescence method
Vero [6] = assay: Inhibition of Arf1 in african green monkey Vero cells expressing GBF1 QNV to AAA mutant assessed as effect on change in golgi morphology at 10 ug/ml after 1 hr by immunofluorescence method
Vero [7] = assay: Inhibition of Arf1 in african green monkey Vero cells assessed as punctate and diffuse distribution of cis-Golgi marker GM130 at 10 ug/ml after 1 hr by immunofluorescence method
Vero [8] = assay: Inhibition of Arf1 in african green monkey Vero cells assessed as punctate and diffuse distribution of medial-Golgi marker giantin at 10 ug/ml after 1 hr by immunofluorescence method
Vero [9] = assay: Inhibition of Arf1 in african green monkey Vero cells assessed as inhibition of StxB-SS retrogade transport from endosomes to TGN at 10 ug/ml by immunofluorescence method
Vero [10] = assay: Inhibition of Arf1 in african green monkey Vero cells expressing GBF1 QNV deleted mutant assessed as effect on change in golgi morphology at 10 ug/ml after 1 hr by immunofluorescence method
Vero [11] = assay: Inhibition of Arf1 in african green monkey Vero cells assessed as rapid GGA3 dispersal from trans golgi network at 10 ug/ml after 5 mins by immunofluorescence method
Vero [12] = assay: Inhibition of GBF1 in african green monkey Vero cells assessed as inhibition of StxB-SS retrogade transport from endosomes to TGN at 10 uM by immunofluorescence method
Vero [13] = assay: Inhibition of Arf1 in african green monkey Vero cells expressing GBF1-M832L mutant assessed as inhibition of StxB-SS retrogade transport from endosomes to TGN in african green monkey Vero cells at 10 ug/ml by immunofluorescence method
Vero [14] = assay: Inhibition of Arf1 in african green monkey Vero cells assessed as rapid AP-1 dispersal from golgi membranes at 10 ug/ml after 5 mins by immunofluorescence method
Vero [15] = assay: Restoration of Arf1-GTP levels in african green monkey Vero cells expressing GBF1-M832L mutant at 10 ug/ml after 1 hr
Vero [16] = assay: Inhibition of GBF1 QNV to AAA mutant in african green monkey Vero cells assessed as effect on change in golgi morphology at 10 uM after 1 hr by immunofluorescence method
Vero [17] = assay: Inhibition of Arf1 in african green monkey Vero cells assessed as rapid COPI redistribution from golgi at 10 ug/ml after 5 mins by immunofluorescence method
Vero [18] = assay: Inhibition of GBF1 in african green monkey Vero cells assessed as punctate and diffuse distribution of medial-Golgi marker giantin […] at 10 uM after 1 hr by immunofluorescence method
Vero [19] = assay: Inhibition of GBF1 in african green monkey Vero cells assessed as tubule formation from trans golgi network and endosomes before its dispersal in african green monkey Vero cells at 10 uM after 1 hr by immunofluorescence method
Vero [20] = assay: Inhibition of GBF1 QNV deleted mutant in african green monkey Vero cells assessed as effect on change in golgi morphology at 10 uM after 1 hr by immunofluorescence method

## C[C@H]1CCC/C=C/[C@@H]2C[C@H](O)C[C@H]2[C@H](O)/C=C/C(=O)O1
Vero [1]
  inhibition: Active
Vero [2]
  Activity: Active
Vero [3]
  inhibition: Active
Vero [4]
  inhibition: Active
Vero [5]
  inhibition: inactive
Vero [6]
  inhibition: inactive
Vero [7]
  inhibition: Active
Vero [8]
  inhibition: Active
Vero [9]
  inhibition: Active
Vero [10]
  inhibition: inactive
Vero [11]
  inhibition: Active
Vero [12]
  inhibition: Active
Vero [13]
  inhibition: inactive
Vero [14]
  inhibition: Active
Vero [15]
  Activity: inactive
Vero [16]
  inhibition: Active
Vero [17]
  inhibition: Active
Vero [18]
  inhibition: Active
Vero [19]
  inhibition: inactive
Vero [20]
  inhibition: Active
